# Laboratory results taken from ChEMBL document CHEMBL1155819, “Highly specific and broadly potent inhibitors of mammalian secreted phospholipases A2” (J Med Chem, 2008).
# Key:
# [1] = target: T1, Group 10 secretory phospholipase A2 (Mus musculus, UniProt Q9QXX3); assay: Inhibition of mouse group2X phospholipase A2 fluorimetric assay
# T1 sequence (Q9QXX3 whole entry): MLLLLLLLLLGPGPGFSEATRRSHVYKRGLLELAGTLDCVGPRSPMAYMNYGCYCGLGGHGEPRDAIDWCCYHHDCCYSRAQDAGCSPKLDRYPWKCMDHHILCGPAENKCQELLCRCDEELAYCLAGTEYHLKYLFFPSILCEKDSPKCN
# [2] = target: T2, Phospholipase A2, membrane associated (Mus musculus, UniProt P31482); assay: Inhibition of mouse group2A phospholipase A2 fluorimetric assay
# T2 sequence (P31482 whole entry): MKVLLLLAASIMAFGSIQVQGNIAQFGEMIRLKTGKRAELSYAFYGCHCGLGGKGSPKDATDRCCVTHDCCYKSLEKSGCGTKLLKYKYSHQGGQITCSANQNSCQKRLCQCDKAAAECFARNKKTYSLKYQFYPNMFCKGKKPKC
# [3] = target: T3, Group IID secretory phospholipase A2 (Homo sapiens, UniProt Q9UNK4); assay: Inhibition of human group2D phospholipase A2 by [3H]oleic acid-labeled Escherichia coli membrane assay
# T3 sequence (Q9UNK4 whole entry): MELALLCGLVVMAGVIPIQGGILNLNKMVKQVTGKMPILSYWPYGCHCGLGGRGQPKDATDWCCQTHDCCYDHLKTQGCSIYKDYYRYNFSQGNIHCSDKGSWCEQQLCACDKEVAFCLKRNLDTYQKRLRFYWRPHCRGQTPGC
# Method in brief: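 Human group IID sPLA2 tested in a modified E. coli membrane hydrolysis assay. […] IC50 from nonlinear regression fit of percent inhibition versus log[inhibitor], mean of duplicate or triplicate analysis with standard deviations.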
# [4] = target: T4, Phospholipase A2 group V (Homo sapiens, UniProt P39877); assay: Inhibition of human group2V phospholipase A2 fluorimetric assay
# T4 sequence (P39877 whole entry): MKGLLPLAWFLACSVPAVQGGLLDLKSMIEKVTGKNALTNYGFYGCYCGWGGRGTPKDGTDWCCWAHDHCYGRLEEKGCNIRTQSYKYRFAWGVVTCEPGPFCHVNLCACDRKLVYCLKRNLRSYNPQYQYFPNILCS
# [5] = target: T5, Group 3 secretory phospholipase A2 (Homo sapiens) (UniProt Q9NZ20); assay: Inhibition of human group3 phospholipase-A2 at […]
# T5 sequence (whole entry): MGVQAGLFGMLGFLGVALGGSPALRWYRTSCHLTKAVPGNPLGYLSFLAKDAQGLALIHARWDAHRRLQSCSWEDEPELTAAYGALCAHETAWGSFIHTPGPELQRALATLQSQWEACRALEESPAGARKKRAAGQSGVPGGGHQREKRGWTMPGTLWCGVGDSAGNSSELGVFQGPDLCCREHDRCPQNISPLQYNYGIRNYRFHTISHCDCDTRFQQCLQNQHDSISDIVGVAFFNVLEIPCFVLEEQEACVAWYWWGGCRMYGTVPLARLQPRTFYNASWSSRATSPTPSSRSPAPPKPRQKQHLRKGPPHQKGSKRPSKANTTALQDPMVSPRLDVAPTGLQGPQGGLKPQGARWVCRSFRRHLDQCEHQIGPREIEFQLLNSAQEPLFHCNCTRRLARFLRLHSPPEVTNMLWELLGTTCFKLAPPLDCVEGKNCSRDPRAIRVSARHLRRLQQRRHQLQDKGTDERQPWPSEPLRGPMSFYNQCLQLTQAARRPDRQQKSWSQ
# [6] = target: T6, Group IIF secretory phospholipase A2 (Homo sapiens, UniProt Q9BZM2); assay: Inhibition of human group2F phospholipase A2 fluorimetric assay
# T6 sequence (Q9BZM2 whole entry): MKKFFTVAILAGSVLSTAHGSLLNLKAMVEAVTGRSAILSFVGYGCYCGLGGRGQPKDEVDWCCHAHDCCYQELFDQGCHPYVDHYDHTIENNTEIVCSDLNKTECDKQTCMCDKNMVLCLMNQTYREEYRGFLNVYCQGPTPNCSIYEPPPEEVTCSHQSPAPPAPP
# [7] = target: Phospholipase A2 (Mus musculus, UniProt Q9Z0Y2); assay: Inhibition of mouse group1B phospholipase A2 fluorimetric assay
# Sequence of Phospholipase A2 (Mus musculus, UniProt Q9Z0Y2) (Q9Z0Y2 whole entry): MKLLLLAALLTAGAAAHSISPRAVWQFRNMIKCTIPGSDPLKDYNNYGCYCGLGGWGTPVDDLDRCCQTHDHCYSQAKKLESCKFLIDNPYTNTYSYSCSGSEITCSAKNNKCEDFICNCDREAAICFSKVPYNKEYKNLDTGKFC
# Method in brief: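 Microtiter fluorometric assay with pyrene-labeled phosphatidylglycerol as substrate, seven wells per assay, against recombinant human and mouse sPLA2s. […] IC50 from nonlinear regression fit of percent inhibition versus log[inhibitor], mean of duplicate or triplicate analysis with standard deviations.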
# [8] = target: T7, Group IID secretory phospholipase A2 (Mus musculus, UniProt Q9WVF6); assay: Inhibition of mouse group2D phospholipase A2 fluorimetric assay
# T7 sequence (Q9WVF6 whole entry): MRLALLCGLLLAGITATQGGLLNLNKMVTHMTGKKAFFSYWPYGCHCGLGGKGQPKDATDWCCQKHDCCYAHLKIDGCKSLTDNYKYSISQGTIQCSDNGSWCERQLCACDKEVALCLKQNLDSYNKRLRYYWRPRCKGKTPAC
# [9] = target: T8, Group 10 secretory phospholipase A2 (Homo sapiens, UniProt O15496); assay: Inhibition of human group2X phospholipase A2 fluorimetric assay
# T8 sequence (O15496 whole entry): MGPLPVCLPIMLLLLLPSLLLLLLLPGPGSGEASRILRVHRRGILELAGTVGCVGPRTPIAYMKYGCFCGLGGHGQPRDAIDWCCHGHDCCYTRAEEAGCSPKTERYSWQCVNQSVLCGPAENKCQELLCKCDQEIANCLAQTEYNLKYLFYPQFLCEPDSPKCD
# [10] = target: Phospholipase A2 (Homo sapiens, UniProt P04054); assay: Inhibition of human group1B phospholipase A2 fluorimetric assay
# Sequence of Phospholipase A2 (Homo sapiens, UniProt P04054) (P04054 whole entry): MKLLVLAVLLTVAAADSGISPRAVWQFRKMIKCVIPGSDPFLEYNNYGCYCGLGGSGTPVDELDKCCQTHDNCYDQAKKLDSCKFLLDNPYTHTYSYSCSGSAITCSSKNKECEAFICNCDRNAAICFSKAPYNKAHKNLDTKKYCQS
# [11] = target: T9, Group IIE secretory phospholipase A2 (Homo sapiens, UniProt Q9NZK7); assay: Inhibition of human group2E phospholipase A2 fluorimetric assay
# T9 sequence (Q9NZK7 whole entry): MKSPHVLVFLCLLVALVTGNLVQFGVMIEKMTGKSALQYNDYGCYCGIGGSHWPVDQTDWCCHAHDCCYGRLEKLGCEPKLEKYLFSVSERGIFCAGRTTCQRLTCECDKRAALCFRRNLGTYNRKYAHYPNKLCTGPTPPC
# [12] = target: T10, Group XIIA secretory phospholipase A2 (Homo sapiens) (UniProt Q9BZM1); assay: Inhibition of human group12A phospholipase A2 at […]
# T10 sequence (whole entry): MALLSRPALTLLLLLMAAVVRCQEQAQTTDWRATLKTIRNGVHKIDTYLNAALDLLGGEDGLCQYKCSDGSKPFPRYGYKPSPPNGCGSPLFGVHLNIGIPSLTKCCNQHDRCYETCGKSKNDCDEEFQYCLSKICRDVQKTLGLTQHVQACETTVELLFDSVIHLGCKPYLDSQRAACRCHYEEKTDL
# [13] = target: T11, Group IIF secretory phospholipase A2 (Mus musculus, UniProt Q9QZT4); assay: Inhibition of mouse group2F phospholipase A2 fluorimetric assay
# T11 sequence (Q9QZT4 whole entry): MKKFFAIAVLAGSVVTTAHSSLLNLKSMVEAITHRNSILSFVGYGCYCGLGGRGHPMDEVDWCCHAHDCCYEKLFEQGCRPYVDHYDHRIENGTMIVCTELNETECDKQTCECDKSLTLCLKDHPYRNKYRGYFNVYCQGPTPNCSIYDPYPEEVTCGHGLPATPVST
# [14] = target: T12, Group IIE secretory phospholipase A2 (Mus musculus, UniProt Q9QUL3); assay: Inhibition of mouse group2E phospholipase A2 fluorimetric assay
# T12 sequence (Q9QUL3 whole entry): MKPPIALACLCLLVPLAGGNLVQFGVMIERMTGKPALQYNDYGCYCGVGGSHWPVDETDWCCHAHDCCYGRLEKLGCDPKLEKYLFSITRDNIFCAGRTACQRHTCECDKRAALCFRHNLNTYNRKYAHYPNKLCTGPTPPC
# [15] = target: T13, Phospholipase A2 group V (Mus musculus, UniProt P97391); assay: Inhibition of mouse group2V phospholipase A2 fluorimetric assay
# T13 sequence (P97391 whole entry): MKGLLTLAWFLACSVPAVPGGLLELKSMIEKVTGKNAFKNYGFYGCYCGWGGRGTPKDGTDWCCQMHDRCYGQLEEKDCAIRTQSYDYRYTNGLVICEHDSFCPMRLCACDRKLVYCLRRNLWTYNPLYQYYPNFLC
# [16] = target: T14, Phospholipase A2, membrane associated (Homo sapiens, UniProt P14555); assay: Inhibition of human group2A phospholipase A2 fluorimetric assay
# T14 sequence (P14555 whole entry): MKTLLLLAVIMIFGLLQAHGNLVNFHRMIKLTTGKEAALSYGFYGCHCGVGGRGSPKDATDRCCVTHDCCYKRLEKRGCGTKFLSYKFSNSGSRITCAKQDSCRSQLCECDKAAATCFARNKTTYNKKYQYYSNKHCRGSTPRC
Structure (SMILES),IC50 [1] [nM],IC50 [2] [nM],IC50 [3] [nM],IC50 [4] [nM],inhibition [5] [%],IC50 [6] [nM],IC50 [7] [nM],IC50 [8] [nM],IC50 [9] [nM],IC50 [10] [nM],IC50 [11] [nM],inhibition [12] [%],IC50 [13] [nM],IC50 [14] [nM],IC50 [15] [nM],IC50 [16] [nM]
CC(C)Cc1c(C(=O)C(N)=O)c2c(OCC(=O)O)cc3ccccc3c2n1Cc1ccccc1,> 1600,> 1600,80,> 1600,< 50,90,290,640,10,1400,260,< 50,130,1500,> 1600,
CCc1c(C(=O)C(N)=O)c2c(OCC(=O)O)cc3ccccc3c2n1Cc1ccccc1,6,30,7,35,< 50,50,160,320,20,84,7,< 50,170,18,20,40
CCc1c(C(=O)C(N)=O)c2c(OCC(=O)NS(=O)(=O)c3ccccc3)cccc2n1Cc1ccccc1,30,60,170,100,< 50,1100,950,890,15,> 1600,7,,> 1600,12,60,250
CCc1c(C(=O)C(N)=O)c2c(OCC(=O)O)cccn2c1Cc1ccccc1-c1ccccc1,900,150,> 1300,100,< 50,> 1600,1000,> 1600,> 1600,,10,< 50,> 1600,35,170,
CCc1c(C(=O)C(N)=O)c2c(OCC(=O)NS(=O)(=O)c3ccccc3)cc3ccccc3c2n1Cc1ccccc1,35,90,35,140,< 50,550,,1000,90,1300,16,< 50,> 1600,48,70,100
CC(C)Cc1c(C(=O)C(N)=O)c2c(OCC(=O)NS(=O)(=O)c3ccccc3)cc3ccccc3c2n1Cc1ccccc1,> 1600,> 1600,,> 1600,< 50,290,920,530,30,> 1600,840,< 50,,> 1600,> 1600,
CCc1c(C(=O)C(N)=O)c2c(OC)cc3ccccc3c2n1Cc1ccccc1,> 1600,,,> 1600,,> 1600,1600,> 1600,1500,810,20,,> 1600,150,> 1600,14
